Measured values as given in ChEMBL document CHEMBL1914423, “New imidazo[2,1-b]thiazole derivatives: synthesis, in vitro anticancer evaluation, and in silico studies” (Eur J Med Chem, 2011).

Tests used:
HOP-92 = experiment: Anticancer activity against human HOP92 cells assessed as cell growth at 10^-5 M after 48 hrs by SRB assay; format: functional; details: HOP-92, 48 h, read-out: Activity
In short: (§1)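 NCI-60 single-dose screen at one concentration. Cells grown in RPMI 1640 with 5% FBS and 2 mM L-glutamine, plated at 5000–40,000 cells/well, and pre-incubated 24 h at 37 °C in 5% CO2 before DMSO-dissolved drug was added. Cells fixed with TCA, SRB-stained, absorbance read at 515 nm. Percent growth calculated against time-zero and untreated control plates.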

HCT-116 = experiment: Anticancer activity against human HCT116 cells assessed as cell growth at 10^-5 M after 48 hrs by SRB assay; format: functional; details: HCT-116, 48 h, read-out: Activity; in short: as §1
UACC-257 = experiment: Anticancer activity against human UACC257 cells assessed as cell growth at 10^-5 M after 48 hrs by SRB assay; format: functional; details: UACC-257, 48 h, read-out: Activity
In short: (§2)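 NCI-60 single-dose screen: cells in RPMI 1640 with 5% FBS and 2 mM L-glutamine, plated at 5000–40,000 cells/well by doubling time, and preincubated 24 h at 37 °C. Compound given at one concentration from DMSO stock. Cells TCA-fixed and SRB-stained, absorbance at 515 nm. Percent growth relative to time-zero and untreated controls; inhibition % = 100 − growth %.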

IGROV-1 = experiment: Anticancer activity against human IGROV1 cells assessed as cell growth at 10^-5 M after 48 hrs by SRB assay; format: functional; details: IGROV-1, 48 h, read-out: Activity; in short: as §1
HOP-62 = experiment: Anticancer activity against human HOP62 cells assessed as cell growth at 10^-5 M after 48 hrs by SRB assay; format: functional; details: HOP-62, 48 h, read-out: Activity; in short: as §1
NCI-H226 = experiment: Anticancer activity against human NCI-H226 cells assessed as cell growth at 10^-5 M after 48 hrs by SRB assay; format: functional; details: NCI-H226, 48 h, read-out: Activity
SF-295 = experiment: Anticancer activity against human SF295 cells assessed as cell growth at 10^-5 M after 48 hrs by SRB assay; format: functional; details: SF-295, 48 h, read-out: Activity
EKVX = experiment: Anticancer activity against human EKVX cells assessed as cell growth at 10^-5 M after 48 hrs by SRB assay; format: functional; details: read-out: Activity; in short: as §1
PC-3 = experiment: Anticancer activity against human PC3 cells assessed as cell growth at 10^-5 M after 48 hrs by SRB assay; format: functional; details: PC-3, 48 h, read-out: Activity
OVCAR-4 = experiment: Anticancer activity against human OVCAR4 cells assessed as cell growth at 10^-5 M after 48 hrs by SRB assay; format: functional; details: OVCAR-4, 48 h, read-out: Activity
K562 = experiment: Anticancer activity against human K562 cells assessed as cell growth at 10^-5 M after 48 hrs by SRB assay; format: functional; details: K562, 48 h, read-out: Activity; in short: as §1
[1] = Antiproliferative activity against human A375P cells after 48 hrs by MTT assay; format: functional, cell-based
In short: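 A375P cells in DMEM with 10% FBS at 37 °C, 5% CO2. Seeded at 5×10³ cells/well, held 24 h, then treated with 12-point 3-fold serial dilutions for 48 h. Viability by MTT reduction. IC50 values are means of triplicate experiments.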

CAKI-1 = experiment: Anticancer activity against human Caki1 cells assessed as cell growth at 10^-5 M after 48 hrs by SRB assay; format: functional; details: CAKI-1, 48 h, read-out: Activity; in short: as §1
UO-31 = experiment: Anticancer activity against human UO31 cells assessed as cell growth at 10^-5 M after 48 hrs by SRB assay; format: functional; details: UO-31, 48 h, read-out: Activity; in short: as §2
NCI-H522 = experiment: Anticancer activity against human NCI-H522 cells assessed as cell growth at 10^-5 M after 48 hrs by SRB assay; format: functional; details: NCI-H522, 48 h, read-out: Activity
SW-620 = experiment: Anticancer activity against human SW620 cells assessed as cell growth at 10^-5 M after 48 hrs by SRB assay; format: functional; details: SW-620, 48 h, read-out: Activity; in short: as §2
CCRF-CEM = experiment: Anticancer activity against human CCRF-CEM cells assessed as cell growth at 10^-5 M after 48 hrs by SRB assay; format: functional; details: read-out: Activity; in short: as §1
HCT-15 = experiment: Anticancer activity against human HCT15 cells assessed as cell growth at 10^-5 M after 48 hrs by SRB assay; format: functional; details: HCT-15, 48 h, read-out: Activity; in short: as §1
A549 = experiment: Anticancer activity against human A549 cells assessed as cell growth at 10^-5 M after 48 hrs by SRB assay; format: functional; details: A549, 48 h, read-out: Activity; in short: as §1
HCC 2998 = experiment: Anticancer activity against human HCC2998 cells assessed as cell growth at 10^-5 M after 48 hrs by SRB assay; format: functional; details: HCC 2998, 48 h, read-out: Activity; in short: as §1
LOX IMVI = experiment: Anticancer activity against human LOXIMVI cells assessed as cell growth at 10^-5 M after 48 hrs by SRB assay; format: functional; details: read-out: Activity; in short: as §1
SR = experiment: Anticancer activity against human SR cells assessed as cell growth at 10^-5 M after 48 hrs by SRB assay; format: functional; details: read-out: Activity; in short: as §2
SK-MEL-5 = experiment: Anticancer activity against human SK-MEL-5 cells assessed as cell growth at 10^-5 M after 48 hrs by SRB assay; format: functional; details: SK-MEL-5, 48 h, read-out: Activity
HL-60(TB) = experiment: Anticancer activity against human HL-60(TB) cells assessed as cell growth at 10^-5 M after 48 hrs by SRB assay; format: functional; details: HL-60, 48 h, read-out: Activity
In short: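 NCI-60 single-dose screen. Cells in RPMI 1640 with 5% FBS and 2 mM L-glutamine were plated at 5000–40,000 cells/well and preincubated 24 h at 37 °C before one compound concentration. Time-zero plates were TCA-fixed at drug addition. For suspension cells, settled cells were fixed with cold TCA, then SRB-stained and read at 515 nm. Percent growth was calculated from time-zero, control and treated absorbances.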

786-0 = experiment: Anticancer activity against human 786-0 cells assessed as cell growth at 10^-5 M after 48 hrs by SRB assay; format: functional; details: 786-0, 48 h, read-out: Activity; in short: as §1
SK-MEL-2 = experiment: Anticancer activity against human SK-MEL-2 cells assessed as cell growth at 10^-5 M after 48 hrs by SRB assay; format: functional; details: SK-MEL-2, 48 h, read-out: Activity
MDA-MB-435 = experiment: Anticancer activity against human MDA-MB-435 cells assessed as cell growth at 10^-5 M after 48 hrs by SRB assay; format: functional; details: MDA-MB-435, 48 h, read-out: Activity

Row | Structure (SMILES) | growth at 10 µM (HOP-92) | growth at 10 µM (HCT-116) | growth at 10 µM (UACC-257) | growth at 10 µM (IGROV-1) | growth at 10 µM (HOP-62) | growth at 10 µM (NCI-H226) | growth at 10 µM (SF-295) | growth at 10 µM (EKVX) | growth at 10 µM (PC-3) | growth at 10 µM (OVCAR-4) | growth at 10 µM (K562) | IC50 [1] | growth at 10 µM (CAKI-1) | growth at 10 µM (UO-31) | growth at 10 µM (NCI-H522) | growth at 10 µM (SW-620) | growth at 10 µM (CCRF-CEM) | growth at 10 µM (HCT-15) | growth at 10 µM (A549) | growth at 10 µM (HCC 2998) | other results
1 | O=C(NCCNc1nccc(-c2c(-c3cccc(O)c3)nc3sccn23)n1)c1ccc(N2CCOCC2)c(C(F)(F)F)c1 | 38.9% | 60.2% | 15.8% | 54.3% | 96.7% | 69.5% | 67.5% | 74% | 56.6% | 105% | 63% | > 10 µM | 66.9% | 61.3% | 74.4% | 111% | 56.9% | 80% | 64.1% | 106% | growth at 10 µM (LOX IMVI): 42.2%; growth at 10 µM (SR): 76.1%; growth at 10 µM (SK-MEL-5): 40%; growth at 10 µM (HL-60(TB)): 113%; growth at 10 µM (786-0): 60.1%; growth at 10 µM (SK-MEL-2): 66.7%; growth at 10 µM (MDA-MB-435): 20.9%
2 | O=C(NCCNc1nccc(-c2c(-c3cccc(O)c3)nc3sccn23)n1)c1ccccc1O | 59.9% | 25.9% | 14.8% | 31.6% | 114% | 80.5% | 46.4% | 66.8% | 51.1% | 96.2% | 40.5% | 3.2 µM | 24.3% | 34.6% | 29% | 77.9% | 18.9% | 54.5% | 43.3% | 81% | growth at 10 µM (LOX IMVI): 33.5%; growth at 10 µM (SR): 63.2%; growth at 10 µM (SK-MEL-5): 22.7%; growth at 10 µM (HL-60(TB)): 59.8%; growth at 10 µM (786-0): 64.6%; growth at 10 µM (SK-MEL-2): 13.9%; growth at 10 µM (MDA-MB-435): 14.3%
3 | O=C(NCCNc1nccc(-c2c(-c3cccc(O)c3)nc3sccn23)n1)c1cccc(C(F)(F)F)c1 | 83.8% | 74.3% | 14.3% | 62.1% | 114% | 88.5% | 69.6% | 91.6% | 67.3% | 117% | 56.2% | 2.1 µM | 75.6% | 73.4% | 48.5% | 107% | 37.5% | 87.8% | 71.3% | 117% | growth at 10 µM (LOX IMVI): 53.4%; growth at 10 µM (SR): 97%; growth at 10 µM (SK-MEL-5): 52.6%; growth at 10 µM (HL-60(TB)): 95.5%; growth at 10 µM (786-0): 89.3%; growth at 10 µM (SK-MEL-2): 62.1%; growth at 10 µM (MDA-MB-435): 21.7%
4 | COc1cccc(-c2nc3sccn3c2-c2ccnc(NCCNC(=O)Nc3cccc(C(F)(F)F)c3)n2)c1 | 92.4% | 44.6% | 69.5% | 50.9% | 98.9% | 94.9% | 37.7% | 61.5% | 32.9% | 91.1% | 39.9% | 5.3 µM | 40% | 39.7% | 47.7% | 88.9% | 27% | 45.9% | 44.4% | 40.8% | growth at 10 µM (LOX IMVI): 44.3%; growth at 10 µM (SR): 38.5%; growth at 10 µM (SK-MEL-5): 51.5%; growth at 10 µM (HL-60(TB)): 62.8%; growth at 10 µM (786-0): 65.6%; growth at 10 µM (SK-MEL-2): 61.9%; growth at 10 µM (MDA-MB-435): 21.5%
5 | O=C(NCCNc1nccc(-c2c(-c3cccc(O)c3)nc3sccn23)n1)Nc1cc(C(F)(F)F)cc(C(F)(F)F)c1 | 74.4% | 66.3% | 57% | 65.2% | 118% | 101% | 66.8% | 52.2% | 51.2% | 121% | 72.7% | > 10 µM | 72.3% | 73.1% | 69.5% | 73.5% | 39.1% | 79.2% | 57.7% | 65.5% | growth at 10 µM (LOX IMVI): 60.6%; growth at 10 µM (SR): 65.3%; growth at 10 µM (SK-MEL-5): 59.7%; growth at 10 µM (HL-60(TB)): 97.3%; growth at 10 µM (786-0): 82%; growth at 10 µM (SK-MEL-2): 110%; growth at 10 µM (MDA-MB-435): 9.9%
6 | COc1cccc(-c2nc3sccn3c2-c2ccnc(NCCNC(=O)c3ccc(N4CCOCC4)c(C(F)(F)F)c3)n2)c1 | 85.1% | 82.6% | 87.7% | 68.6% | 99.4% | 85.4% | 69.2% | 74.1% | 60.8% | 102% | 32.6% | > 10 µM | 68.8% | 58.2% | 60.6% | 108% | 54.6% | 66.6% | 76.2% | 93.3% | growth at 10 µM (LOX IMVI): 73.5%; growth at 10 µM (SR): 76.7%; growth at 10 µM (SK-MEL-5): 57.2%; growth at 10 µM (HL-60(TB)): 85.2%; growth at 10 µM (786-0): 71.5%; growth at 10 µM (SK-MEL-2): 86.5%; growth at 10 µM (MDA-MB-435): 60.8%
7 | O=C(NCCNc1nccc(-c2c(-c3cccc(O)c3)nc3sccn23)n1)Nc1cccc(C(F)(F)F)c1 | 54.5% | 56.8% | 25.3% | 65.6% | 83.5% | 97% | 75.5% | 91.2% | 26.7% | 110% | 70.6% | 4.2 µM | 90.3% | 75.2% | -5.9% | 30.3% | 23.1% | 84.7% | 39.3% | 23% | growth at 10 µM (LOX IMVI): 64.5%; growth at 10 µM (SR): 59.2%; growth at 10 µM (SK-MEL-5): 53.5%; growth at 10 µM (HL-60(TB)): 36.4%; growth at 10 µM (786-0): 79.4%; growth at 10 µM (SK-MEL-2): 54.4%; growth at 10 µM (MDA-MB-435): -3.01%
